Screening data (PubChem)
The list is not random: actives were taken first. Their share in the collection is about 3.5%.
rRNA inh HTS: selective bacterial rRNA inhibition in E. coli; E. coli WT GFP vs humanized-ribosome RFP mutants, fluorescence, 24 h; hits give low values; DMSO median 0, no signal -100; GFP signal change (wild-type ribosome), % (test concentration not listed); hit rate 1.6% among 350,000; AID 720706;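 active means significant combined selectivity score with lowered wild-type GFP, culture density cut under 30%, mutant RFP and density less affected; inactive means any of these conditions unmet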
PGC1a acetyl inh: modulators of PGC1a acetylation; U2OS PGC1a acetylation, AlphaScreen anti-acetyl-lysine; with virally co-expressed GCN5 acetyltransferase; inhibition, % at 15.6 µM; hit rate 0.17% among 350,000;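 active means every replicate shows inhibition of at least 40%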;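 further: 0% = neutral control wells and 100% = positive control wells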
DENV2 CPE: protects cells from dengue virus 2 cytopathic effect. DENV2-infected cells, cytopathic effect rescue, plate reader. CPE inhibition, % at 9.99 µM. hit rate 1.7% among 350,000. AID 651640; in the data active means CPE inhibition above about 20%, passing the limit was not always enough; tested in BHK-21 cells;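 further: 0% = median of neutral control wells and 100% = median of positive control wells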
HIV Env fusion: blocks HIV Env-driven cell-cell fusion | HeLa-JRFL Env/CEM21 cell fusion, luciferase | inhibition, % at 12.3 µM | hit rate 1.1% among 360,000;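 active means mean replicate inhibition score of at least 50 and every replicate individually at or above 50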;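 further: 0% = plate neutral controls and 100% = maraviroc near 300 nM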
PglD inh: blocks C. jejuni PglD acetyltransferase activity. purified PglD enzyme, DTNB colorimetric CoA detection. hit rate 0.098% among 360,000. inhibition, % at 12.5 µM; in the data active means inhibition above about 16%, passing the limit was not always enough
FN deposition inh: fibronectin deposition inhibition; AH1F fibroblasts, Alexa488-fibronectin deposition fluorescence, overnight; inhibition, % at 12.6 µM; hit rate 0.086% among 350,000;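 active means mean inhibition across replicates of 30% or more, regardless of how many single replicates reach that level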;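 further: positive control wells lacked labelled fibronectin entirely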
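Material – AH1F fibroblast monolayer, labelled fibronectin deposition · Reagent – labelled fibronectin 24 nM · Timing – 1 h adhesion, overnight exposure · Measured by – fluorescence at 485 nm excitation, 525 nm emission · Read-out – inhibition of fibronectin deposition signal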
The depositor's hits bear a star; . = no result given; ! = a repeat was not active; [ ] = dose if it differs, or a comment.

SMILES	rRNA inh HTS	PGC1a acetyl inh	DENV2 CPE	HIV Env fusion	PglD inh	FN deposition inh
CC(CNC(=O)Cn1ccc(NC(=O)OCc2ccccc2)nc1=O)c1ccccc1 (stereo not given)	2	.	36*	16	-4	-1
CNC[C@@H]1Oc2ccc(NC(=O)CCC(F)(F)F)cc2CC(=O)N([C@H](C)CO)C[C@@H]1C	1	0	3	9[16.7 µM]	1	-2
Nc1nc(F)nc2c1ncn2[C@@H]1O[C@H](CO)[C@@H](O)[C@H]1O	.	83*	-24	73*	5	28
CC(C)(CC(=O)O)CC(=O)NCc1c(Cl)cccc1Sc1ccc(Cl)cc1	-40*	4	-6	7	-5	3
COc1cc2[nH]c(=S)nc(NCc3ccccc3)c2cc1OC	-16*	-5	-6	9	1	11
COc1ccccc1NC(=O)N(C)C[C@H]1OCc2ccccc2-c2c(n(C)c3ccccc23)C(=O)N([C@H](C)CO)C[C@@H]1C	1	-1	-11	.	-5	1
O=C1c2cc([N+](=O)[O-])ccc2-c2ncccc21	-12	.	51*	7	.	-1
O=C(NCCc1ccccc1)c1ccc(S(=O)(=O)N2CCCCC2)cc1	4	-2	-1	-10	2	5
O=C(Nc1ccccc1F)N1C[C@@H]2[C@H](c3ccccc31)[C@H](CO)N2C(=O)c1ccc(F)cc1	4	-4	35*	.	-5	.
CN1c2ccc(-c3ccccc3)cc2[C@@H]2[C@@H](CCN2C(=O)c2ccc(F)cc2)[C@@H]1CO	-16	-1	8	.	1	-4
COc1ccc(NC(=O)N2[C@@H]3CNC[C@H]2C3c2ccc(-c3ccc(C)cc3)cc2)cc1 (stereo not given in full)	-61	.	33*!	.	.	1
COc1ccc(NC(=O)Nc2ccc3c(c2)C(=O)N([C@@H](C)CO)C[C@H](C)[C@H](CN(C)Cc2ccccc2)OCCCC[C@H](C)O3)cc1	3	-7	18	86*[16.7 µM]	0	5
O=C(C[C@H]1C(=O)N(Cc2cccnc2)C[C@@H]1Cc1ccccc1)Nc1ccc(Br)cc1	-49	3	-3	-17	1	6
CC(=O)N/C(=C\c1ccccc1)C(=O)OCC(=O)NC1CCCC1	6	4	21*	.	16	-4
O=C(N/C(=C/c1ccccc1)C(=O)N1CCCCC1)c1ccccc1	0	-8	-5	-23	5	.
COc1ccc(NC(=O)COC(=O)CCCOc2ccc(Cl)cc2Cl)cc1	-4	.	-2	-13	.	5
C=C1CCN([C@H](C(=O)OCc2ccc(C)cc2)C(C)C)S(=O)(=O)c2ccccc21	4	.	10	80*	2	2
Cc1noc(C)c1NC(=O)Nc1ccc2c(c1)C(=O)N(C)[C@@H]1CC[C@@H](CC(=O)N(C)C)O[C@@H]1CO2	3	1	14	4[16.7 µM]	-2	.
CCCOC(=O)c1ccc(O)cc1	-1	-17	26*	.	4	.
O=C(NCCNS(=O)(=O)c1ccccc1)c1cc(OCC(F)(F)F)ccc1OCC(F)(F)F	.	-16	.	-92	0	6
C[C@@H]1CN([C@H](C)CO)C(=O)Cc2cc(NC(=O)Cc3cn(C)c4ccccc34)ccc2O[C@H]1CN(C)Cc1ccc2c(c1)OCO2	0	-16	51*	-8[16.7 µM]	2	.
COc1cccc(C(=O)N(CN2CCCC2=O)c2ccccc2OC)c1	.	-13	.	-106	-1	-2
Cc1ccc(-n2cccc2/C=C2/C(=N)N3C(=NC2=O)SN=C3S(C)(=O)=O)cc1	.	7	.	-38	.	-5
CC(/C=C1\SC(=S)N(CCCC(=O)Nc2ccc(C(=O)O)cc2)C1=O)=C\c1ccccc1	.	.	.	-6	-16	.
C[C@H]1CN([C@@H](C)CO)C(=O)c2cccc(NC(=O)Nc3cccc4ccccc34)c2O[C@H]1CN(C)C(=O)Nc1ccc(C(F)(F)F)cc1	0	-11	32*	.	.	.
SMILES	rRNA inh HTS	PGC1a acetyl inh	DENV2 CPE	HIV Env fusion	PglD inh	FN deposition inh
CC1Cc2nc(SCC(=O)NCc3ccccc3)n(Cc3ccccc3)c(=O)c2S1 (stereo not given)	-8	3	2	72*	2	-5
COc1ccc(-c2oc3cc(O)c(OC)c(O)c3c(=O)c2OC)cc1	.	-3	-2	.	-3	.
COc1ccc(NC(=O)Nc2ccc3c(c2)C(=O)N([C@@H](C)CO)C[C@H](C)[C@@H](CN(C)C(=O)NC2CCCCC2)OCCCC[C@H](C)O3)cc1	-1	1	4	.	.	.
O=C(CNC(=O)c1ccccc1F)N/N=C/c1cc(Br)ccc1OC(=O)/C=C/c1ccco1	.	.	.	21	.	12
O=c1[nH]c(=O)n(C2OC(CO)C(O)C2O)cc1F (stereo not given)	.	-19	.	.	.	.
Cc1ccc(CNC(=O)CN2C(=O)NC(C)(c3ccc(Cl)cc3)C2=O)cc1 (stereo not given)	8	-4	-1	17	-9	-9
C=CCN1C(=O)c2ccccc2NC1c1ccc(Br)s1 (stereo not given)	-16	-14	-2	-1	5	-5
CCNC(=O)C[C@H]1CC[C@@H]2[C@H](COc3ccc(NC(=O)NC(C)C)cc3C(=O)N2C)O1	4	5	41*	6[16.7 µM]	1	2
O=C1C=CC(=C(c2ccc(O)cc2)c2ccc(O)cc2)C=C1	-50*!	.	-6	27	2	5
COc1ccccc1S(=O)(=O)N[C@@H]1CC[C@H](CC(=O)N2CCCCC2)O[C@H]1CO	2	-7	15	-7[16.7 µM]	0	.
CC1=C(C(=O)OCc2ccccc2)C(c2cccnc2)c2c(n(C)c(=O)n(C)c2=O)N1 (stereo not given)	-17*!	-7	-3	.	2	10
O=[N+]([O-])c1ccc(Nc2nc(N/N=C/c3cccc(F)c3)nc(N3CCCC3)n2)cc1	4	.	-5	7	.	2
Cc1ccccc1S(=O)(=O)NCC[C@H]1CC[C@H](NC(=O)C2CCCC2)[C@@H](CO)O1	2	-1	8	-4[16.7 µM]	3	1
COc1ccc(CNc2nc(SCC(=O)NCc3ccco3)nc3ccccc23)cc1	-31*	-3	5	.	1	.
O=C(C=Cc1ccccc1)c1cccs1	-22*	.	2	.	.	4
C=CCn1c(SC(C)C(=O)NCc2ccc3c(c2)OCO3)nc2scc(-c3ccccc3)c2c1=O (stereo not given)	.	-13	.	119*	0	0
COc1ccc(NC(=O)Nc2cccc3c2O[C@H](CN(C)Cc2ccc(C(F)(F)F)cc2)[C@@H](C)CN([C@H](C)CO)C3=O)cc1	2	1	22*	55[16.7 µM]	-3	.
